# PubChem BioAssay AID635 (SRMLSC, 2007)
# Test system: E. coli BW25113 growth inhibition, OD615
# Assay: growth inhibition of wild-type E. coli BW25113 pool, dose response, OD615 (AID 635)
# Settings: pooled mutant strains
# Summary of the method: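 times: 20 h, 37 °C growth with compound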
row,SMILES,IC50
1,CC(=O)OCC1=C(C(=O)O)N2C(=O)[C@@H](NC(=O)Cc3cccs3)[C@H]2SC1,10.5 µM
2,O=S1(=O)Nc2c(ccc3cccnc23)-c2ccccc21,20.3 µM
3,CC(=O)c1c(C)n([O-])c2ccccc2[n+]1=O,48.6 µM
4,CCCCOc1ccc(NC2=NC3(CCCCC3)N=C(N)N2)cc1,41 µM
5,C=CCNc1ncnc2c1[nH]c1ccc(C)cc12,41.7 µM
6,Oc1c(CN2CCCCC2)cc(Br)c2cccnc12,37.5 µM
7,CCCCNc1cc(C)nc(NCc2ccccc2)n1,98.5 µM
8,c1ccc(-c2cccc(-c3ccccn3)n2)nc1,41.8 µM
9,CCn1cc(C(=O)NCc2ccc3c(c2)OCO3)c(=O)c2cc(F)c(N3CCN(C)CC3)cc21,28.6 µM
10,COc1ccc(OCC(O)CNc2ccc(Br)cc2)cc1 (centres undefined),102 µM
11,CO[C@@]1(NC(=O)Cc2cccs2)C(=O)N2C(C(=O)O)=C(COC(N)=O)CS[C@@H]21,9.78 µM
12,CN(C)[C@@H]1C(=O)C(C(N)=O)=C(O)[C@@]2(O)C(=O)C3=C(O)c4c(O)ccc(Cl)c4[C@@H](O)[C@H]3C[C@@H]12,0.579 µM
13,NC1C2CN(c3nc4c(cc3F)c(=O)c(C(=O)O)cn4-c3ccc(F)cc3F)CC12 (centres undefined),0.006 µM
14,COc1cc(Cc2cnc(N)nc2N)cc(OC)c1OC,0.595 µM
15,COc1c(N2CCNC(C)C2)c(F)cc2c(=O)c(C(=O)O)cn(C3CC3)c12 (centres undefined),< 0.195 µM
16,CN1CCN(c2c(F)cc3c(=O)c(C(=O)O)cn4c3c2SCC4)CC1,1.11 µM
17,CCn1cc(C(=O)O)c(=O)c2cc(F)c(N3CCN(C(=O)Nc4ccccc4)CC3)cc21,4.05 µM
18,CCC(=O)N1CCN(c2cc3c(cc2F)c(=O)c(C(=O)O)cn3CC)CC1,4.01 µM
19,O=c1ccsn1Cc1ccccc1,34.6 µM
